Consider 30 molecules from ChEMBL document CHEMBL4428110, “Synthesis and bioactivity of novel isoxazole chalcone derivatives on tyrosinase and melanin synthesis in murine B16 cells for the treatment of vitiligo” (Bioorg Med Chem, 2016).

The target in one series is T1, Tyrosinase (Agaricus bisporus, UniProt O42713).
T1 sequence (O42713 whole entry): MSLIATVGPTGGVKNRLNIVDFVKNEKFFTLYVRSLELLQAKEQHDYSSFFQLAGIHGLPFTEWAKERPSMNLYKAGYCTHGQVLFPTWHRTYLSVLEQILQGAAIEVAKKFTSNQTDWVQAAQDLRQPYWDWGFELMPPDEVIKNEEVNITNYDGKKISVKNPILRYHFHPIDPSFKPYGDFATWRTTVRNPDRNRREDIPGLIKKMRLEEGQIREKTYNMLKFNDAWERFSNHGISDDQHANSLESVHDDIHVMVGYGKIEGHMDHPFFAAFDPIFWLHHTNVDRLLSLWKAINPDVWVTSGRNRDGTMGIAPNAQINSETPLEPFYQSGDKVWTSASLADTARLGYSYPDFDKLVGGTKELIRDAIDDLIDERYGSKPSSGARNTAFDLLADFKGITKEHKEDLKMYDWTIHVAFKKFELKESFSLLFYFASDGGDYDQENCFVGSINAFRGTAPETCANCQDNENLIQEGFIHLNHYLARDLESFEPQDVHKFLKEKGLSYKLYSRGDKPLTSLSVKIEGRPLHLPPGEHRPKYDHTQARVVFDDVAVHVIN
Description: Activation of mushroom tyrosinase using L-tyrosine as substrate preincubated for 5 mins followed by substrate addition measured after 30 mins by ELISA. The essentials:
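Mushroom tyrosinase activation: test compounds (0.5–300 μM) in DMSO preincubated with enzyme 5 min at 25–30 °C, then L-tyrosine (2 mM, 0.1 mL) added and incubated a further 30 min; absorbance read at 490 nm. Rate of activation = [(C−D)−(A−B)]/(A−B)×100, A being the enzyme-only system. EC50 reported as mean ± SD of three independent experiments.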
(An ELISA detects its analyte on a solid surface through an enzyme-linked reagent.)

The test system of another series is B16-F10. Description: Cytotoxicity against mouse B16F10 cells assessed as reduction in cell viability at 50 uM after 24 hrs by CCK-8 assay. The format is cell-based. The note with it: b16-f10, 24 h. The essentials:
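Viability: B16F10 cells (DMEM, 10% FBS, 37 °C, 5% CO2) plated at 5×10³ cells/well in 96-well plates, left 12 h, then given fresh medium with 50 μM compound for 24 h. After a cold PBS wash, CCK-8 added for 2 h at 37 °C and absorbance read at 450 nm. Proliferation expressed relative to untreated control; mean ± SD of three experiments.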

Series [1] deals with T2, Tyrosinase (Mus musculus) (UniProt P11344).
T2 sequence (whole entry): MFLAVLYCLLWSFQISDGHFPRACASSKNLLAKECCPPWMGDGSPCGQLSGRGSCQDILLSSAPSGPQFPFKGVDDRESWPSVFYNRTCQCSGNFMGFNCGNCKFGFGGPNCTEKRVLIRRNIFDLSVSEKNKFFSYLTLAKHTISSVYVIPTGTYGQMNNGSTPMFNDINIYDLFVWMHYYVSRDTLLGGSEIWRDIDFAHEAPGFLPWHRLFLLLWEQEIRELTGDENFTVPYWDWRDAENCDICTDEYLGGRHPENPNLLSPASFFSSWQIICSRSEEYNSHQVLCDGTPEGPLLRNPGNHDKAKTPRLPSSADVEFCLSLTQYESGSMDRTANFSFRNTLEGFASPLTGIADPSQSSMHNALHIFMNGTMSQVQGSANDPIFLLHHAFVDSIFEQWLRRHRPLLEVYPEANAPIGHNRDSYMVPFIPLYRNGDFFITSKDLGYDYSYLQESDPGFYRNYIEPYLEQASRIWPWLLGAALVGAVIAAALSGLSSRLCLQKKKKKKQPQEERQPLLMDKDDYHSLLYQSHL
Nature of the series: Activation of tyrosinase in mouse B16F10 cells assessed as melanin production at 50 uM after 48 hrs by spectrophotometric analysis relative to control. The format is cell-based. In outline:
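B16F10 cells grown in DMEM with 10% heat-inactivated FBS and penicillin/streptomycin at 37 °C, 5% CO2. Seeded at 5×10⁵ cells/well in 6-well plates for 24 h, then exposed to 50 μM compound for 48 h. After a cold PBS wash, cells were lysed in RIPA buffer 40 min on ice and dissolved in 1 M NaOH 2 h at 60 °C. Melanin was read at 405 nm and normalized; three separate experiments.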

The target of series [2] is T2, Tyrosinase (Mus musculus). Nature of the series: Potency index, ratio of compound activity to 8-MOP activity for tyrosinase activation in mouse B16F10 cells assessed as melanin production. The format is cell-based.

Active and inactive are the calls of the source. No cut-off for these calls is given here.

By EC50 is commonly meant the concentration at which the effect is half-maximal. High values mean weaker potency, low ones greater potency.

The molecule `Nc1nc2ccc(C(=O)/C=C/c3ccc(Cl)cc3)cc2s1` yielded an EC50 at Tyrosinase of 30.6 µM.

As to `O=C(/C=C/c1ccccc1)c1ccc(OCc2cc(-c3ccc(Cl)cc3)no2)cc1`, on Tyrosinase, the EC50 was found to be 8.1 µM. Also, the Activity result with B16-F10 is “Non-Toxic”.

In the case of `CN(C)c1ccc(-c2cc(COc3ccc(C(=O)/C=C/c4ccccc4)cc3)on2)cc1`, the EC50 at Tyrosinase came to 28.9 µM. For the same molecule, the Activity entry in the series on B16-F10 is “Non-Toxic”.

On Tyrosinase, `O=C(/C=C/c1ccccc1)c1ccc(CCc2cn(Cc3ccc(F)cc3)nn2)cc1` yielded an EC50 of 14.6 µM.

In turn, `Cc1ccc(-c2cc(COc3ccc(C(=O)/C=C/c4ccccc4)cc3)on2)o1` displayed an EC50 on Tyrosinase of 35.6 µM. The Activity entry with B16-F10 is “Non-Toxic”.

Consider `O=C(/C=C/c1ccccc1)c1ccc(OCc2cc(-c3ccc(Cl)c(F)c3)no2)cc1`, for which the result in series [1] was Active. The molecule further came in with an EC50 on Tyrosinase of 3 µM. In the series with B16-F10, the Activity result was “Non-Toxic”.

Molecule `COc1ccc(-c2cc(COc3ccc(C(=O)/C=C/c4ccccc4)cc3)on2)cc1` had a half-maximal effective concentration (EC50) at Tyrosinase of 47.2 µM. Moreover, in the series on B16-F10, the Activity entry is reported as “Non-Toxic”.

For `COc1c2occc2cc2ccc(=O)oc12` [METHOXSALEN], the Activity in series [1] is 115%. The EC50 on Tyrosinase was 14.8 µM.

For the molecule `O=C(/C=C/c1ccccc1)c1ccc(OCc2cc(-c3ccc4c(c3)OCCO4)no2)cc1`, the Activity in series [1] was 438%; with B16-F10 it was “Non-Toxic”. Moreover, the Ratio in series [2] was determined as 4. In addition, at Tyrosinase, the EC50 is more than 100 µM.

Regarding `O=C(/C=C/c1ccccc1)c1ccc(OCc2cc(-c3ccc(Cl)c(Cl)c3)no2)cc1`, in series [1], the outcome was Active. At Tyrosinase, the response was half-maximal at 2.5 µM (EC50). Moreover, the Activity result in the series with B16-F10 was “Non-Toxic”.

On Tyrosinase, `O=C(/C=C/c1ccccc1)c1ccc(OCc2cc(-c3ccccc3)no2)cc1` showed an EC50 of 78.1 µM. In the series with B16-F10, the Activity entry is given as “Non-Toxic”.

Regarding `O=C(/C=C/c1ccccc1)c1ccc(OCc2cc(-c3cccc(OC(F)(F)F)c3)no2)cc1`, in series [1], the outcome was Active. The molecule further returned an EC50 on Tyrosinase of 25.5 µM. The Activity entry in the series on B16-F10 was “Non-Toxic”.

The molecule `O=C(/C=C/c1ccccc1)c1ccc(OCc2cc(-c3ccc(I)o3)no2)cc1` had an EC50 on Tyrosinase of 11.4 µM. In addition, in the series on B16-F10, the Activity entry is reported as “Non-Toxic”.

On Tyrosinase, `O=C(/C=C/c1ccccc1)c1ccc(OCc2cc(-c3cccs3)no2)cc1` had an EC50 of 56.2 µM. In addition, in the series with B16-F10, the Activity entry is recorded as “Non-Toxic”.

Turning to `O=C(/C=C/c1ccccc1)c1ccc(OCc2cc(-c3cccc(F)c3)no2)cc1`, the Activity is 330% in series [1] and “Non-Toxic” with B16-F10. Further, the Ratio in series [2] turned out to be 4. This molecule also yielded a concentration giving a half-maximal response (EC50) at Tyrosinase of 21.3 µM.

On Tyrosinase, `O=C(/C=C/c1ccc(Cl)cc1)c1ccc2nc(NC(=O)c3ccccc3)sc2c1` showed an EC50 of 9.6 µM.

`O=C(/C=C/c1ccccc1)c1ccc(OCc2cc(-c3cccc(Cl)c3)no2)cc1`: a half-maximal effect at Tyrosinase (EC50) was put at 23.8 µM. Also, the Activity result in the series with B16-F10 is “Non-Toxic”.

`O=C(/C=C/c1ccccc1)c1ccc(OCc2cc(-c3ccc(F)cc3)no2)cc1`: on Tyrosinase, a half-maximal effect (EC50) was put at 6.4 µM. In addition, in the series on B16-F10, the Activity result is recorded as “Non-Toxic”.

Consider `O=C(/C=C/c1ccccc1)c1ccc(OCc2cc(-c3ccc(F)c(F)c3)no2)cc1`, for which the Activity in series [1] is 463%; with B16-F10 it was “Non-Toxic”. Moreover, in series [2], the Ratio was determined as 3. Moreover, a half-maximal effect at Tyrosinase (EC50) was put at 1.3 µM.

In turn, `COc1ccccc1-c1cc(COc2ccc(C(=O)/C=C/c3ccccc3)cc2)on1` yielded an EC50 at Tyrosinase of 65.3 µM. The Activity result with B16-F10 was “Non-Toxic”.

As for `O=C(/C=C/c1ccc(Cl)cc1)c1ccc(NC(=O)c2ccccc2)cc1`, the EC50 at Tyrosinase is 21.1 µM.

With `COc1cccc(Cn2cc(CCc3ccc(C(=O)/C=C/c4ccccc4)cc3)nn2)c1`, the EC50 at Tyrosinase is 37.4 µM. Compared with the last molecule, the EC50 is about 1.8-fold higher.

Turning to `O=C(/C=C/c1ccccc1)c1ccc(OCc2cc(-c3ccc([N+](=O)[O-])cc3)no2)cc1`, the EC50 at Tyrosinase is more than 100 µM. Further, the Activity result with B16-F10 was “Non-Toxic”.

As to `O=C(/C=C/c1ccccc1)c1ccc(OCc2cc(-c3cc(Cl)cc(Cl)c3)no2)cc1`, the Activity in series [1] is 57%; in the series on B16-F10, “Non-Toxic”. The EC50 on Tyrosinase was 12.7 µM.

As to `O=C(/C=C/c1ccccc1)c1ccc(CCc2cn(Cc3ccc(Cl)c(Cl)c3)nn2)cc1`, the EC50 on Tyrosinase was 1.71 µM.

`O=C(/C=C/c1ccccc1)c1ccc(CCc2cn(Cc3cccc(F)c3)nn2)cc1` registered an EC50 on Tyrosinase of 5.6 µM.

In the case of `Cc1ccc(S(=O)(=O)Nc2ccc(C(=O)/C=C/c3ccc(Cl)cc3)cc2)cc1`, on Tyrosinase, a half-maximal response (EC50) required 25.8 µM.

Take `O=C(/C=C/c1ccccc1)c1ccc(CCc2cn(Cc3cccc(Cl)c3)nn2)cc1`: the EC50 at Tyrosinase is 11.9 µM. Compared with the last molecule, the EC50 is about 2.2-fold lower.

With `Cc1ccc(/C=C/C(=O)c2ccc3nc(NC(=O)c4ccccc4)sc3c2)cc1`, the response at Tyrosinase was half-maximal at 17.1 µM (EC50). This EC50 and that of the molecule before are within 1.5-fold of each other.

In the case of `O=C(/C=C/c1ccccc1)c1ccc(CCc2cn(Cc3ccc(Cl)cc3)nn2)cc1`, on Tyrosinase, a half-maximal response (EC50) required 23.9 µM.
